Data on 2 compounds can be found in ChEMBL document CHEMBL5649170, “Sustained microglial depletion with CSF1R inhibitor impairs parenchymal plaque development in an Alzheimer's disease model” (Nat Commun, 2019).

Where only a bound is given, the exact number is not on record here.

The subject of series [1] is Mus musculus. The experiment in a line: Antialzheimer activity in 5XFAD mouse assessed as number of plaques per FOV in […] cortex at 75 ppm administered as rodent chow starting from 1.5 months and measured after 5 months by immunolabeling based confocal microscopic analysis (reference value: […] to […]). The format is functional. The settings on record: route po, time 3.5 months, 2555 h.

The target in series [2] is RAC-gamma serine/threonine-protein kinase (Homo sapiens, UniProt Q9Y243). The experiment in a line: Inhibition of AKT3 (unknown origin).
Chain of RAC-gamma serine/threonine-protein kinase (Q9Y243 whole entry): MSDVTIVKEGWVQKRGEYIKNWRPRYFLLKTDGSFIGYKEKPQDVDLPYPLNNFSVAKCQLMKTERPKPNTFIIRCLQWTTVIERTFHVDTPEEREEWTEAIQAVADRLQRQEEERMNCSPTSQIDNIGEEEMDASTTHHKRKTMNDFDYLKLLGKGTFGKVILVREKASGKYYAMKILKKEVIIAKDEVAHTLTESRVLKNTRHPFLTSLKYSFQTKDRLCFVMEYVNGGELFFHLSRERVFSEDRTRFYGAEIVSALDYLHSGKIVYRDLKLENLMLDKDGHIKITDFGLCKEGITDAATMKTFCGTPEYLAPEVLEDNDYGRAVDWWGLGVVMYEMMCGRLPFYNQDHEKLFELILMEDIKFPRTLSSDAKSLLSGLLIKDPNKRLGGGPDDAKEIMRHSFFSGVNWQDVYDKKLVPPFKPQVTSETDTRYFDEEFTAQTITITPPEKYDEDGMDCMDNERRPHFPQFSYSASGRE
Series [3] deals with AMP-activated protein kinase (AMPK) alpha-1/beta-1/gamma-1 (Homo sapiens, UniProt P54619+Q13131+Q9Y478). The experiment in a line: Inhibition of AMPK_A1/B1/G1 (unknown origin). Format: protein-complex assay.
Chain of AMP-activated protein kinase (AMPK) alpha-1/beta-1/gamma-1 (P54619 whole entry): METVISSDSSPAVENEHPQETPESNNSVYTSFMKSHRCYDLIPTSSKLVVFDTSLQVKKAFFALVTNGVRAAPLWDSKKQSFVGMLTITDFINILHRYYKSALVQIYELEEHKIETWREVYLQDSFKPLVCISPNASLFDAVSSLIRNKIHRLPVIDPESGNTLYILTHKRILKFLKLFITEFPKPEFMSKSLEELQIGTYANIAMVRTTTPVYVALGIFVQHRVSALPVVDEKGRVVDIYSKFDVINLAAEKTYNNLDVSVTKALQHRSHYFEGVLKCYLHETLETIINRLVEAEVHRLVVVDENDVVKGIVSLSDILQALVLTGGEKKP
Chain of AMP-activated protein kinase (AMPK) alpha-1/beta-1/gamma-1 (Q9Y478 whole entry): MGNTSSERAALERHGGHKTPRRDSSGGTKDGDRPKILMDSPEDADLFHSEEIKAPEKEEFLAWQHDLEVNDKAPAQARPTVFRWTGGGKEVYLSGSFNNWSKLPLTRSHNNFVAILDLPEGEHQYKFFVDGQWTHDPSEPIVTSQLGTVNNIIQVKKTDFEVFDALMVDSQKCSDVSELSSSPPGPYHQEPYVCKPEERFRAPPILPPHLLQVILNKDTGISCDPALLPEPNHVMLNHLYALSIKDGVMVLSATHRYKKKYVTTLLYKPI
Chain of AMP-activated protein kinase (AMPK) alpha-1/beta-1/gamma-1 (Q13131 whole entry): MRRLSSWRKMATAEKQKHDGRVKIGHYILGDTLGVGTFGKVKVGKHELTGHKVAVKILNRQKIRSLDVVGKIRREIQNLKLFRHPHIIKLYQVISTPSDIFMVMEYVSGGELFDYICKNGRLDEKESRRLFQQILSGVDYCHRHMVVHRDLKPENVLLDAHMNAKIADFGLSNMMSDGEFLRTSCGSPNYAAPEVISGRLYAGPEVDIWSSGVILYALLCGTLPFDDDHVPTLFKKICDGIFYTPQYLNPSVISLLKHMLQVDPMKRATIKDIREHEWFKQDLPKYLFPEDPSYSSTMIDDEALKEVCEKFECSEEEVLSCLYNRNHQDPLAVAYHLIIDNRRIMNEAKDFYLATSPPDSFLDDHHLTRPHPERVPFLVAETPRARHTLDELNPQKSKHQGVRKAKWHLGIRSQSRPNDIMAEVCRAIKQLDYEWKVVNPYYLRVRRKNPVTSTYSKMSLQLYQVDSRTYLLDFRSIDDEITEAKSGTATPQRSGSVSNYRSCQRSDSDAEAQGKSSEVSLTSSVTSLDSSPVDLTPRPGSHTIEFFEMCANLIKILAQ
Series [4] has as its target Calcium/calmodulin-dependent protein kinase type 1D (Homo sapiens, UniProt Q8IU85). The experiment in a line: Inhibition of CAMK1D (unknown origin).
Series [5] addresses Fibroblast growth factor receptor 3 (Homo sapiens, UniProt P22607). The experiment in a line: Inhibition of FGFR3 (unknown origin).
Series [6] addresses Insulin-like growth factor 1 receptor (Homo sapiens, UniProt P08069). The experiment in a line: Inhibition of IGF1R (unknown origin).
For series [7], the target named is Serine/threonine-protein kinase Nek9 (Homo sapiens, UniProt Q8TD19). The experiment in a line: Inhibition of NEK9 (unknown origin).
The target in series [8] is Serine/threonine-protein kinase pim-1 (Homo sapiens, UniProt P11309). The experiment in a line: Inhibition of PIM1 (unknown origin).
Chain of Serine/threonine-protein kinase pim-1 (P11309 whole entry): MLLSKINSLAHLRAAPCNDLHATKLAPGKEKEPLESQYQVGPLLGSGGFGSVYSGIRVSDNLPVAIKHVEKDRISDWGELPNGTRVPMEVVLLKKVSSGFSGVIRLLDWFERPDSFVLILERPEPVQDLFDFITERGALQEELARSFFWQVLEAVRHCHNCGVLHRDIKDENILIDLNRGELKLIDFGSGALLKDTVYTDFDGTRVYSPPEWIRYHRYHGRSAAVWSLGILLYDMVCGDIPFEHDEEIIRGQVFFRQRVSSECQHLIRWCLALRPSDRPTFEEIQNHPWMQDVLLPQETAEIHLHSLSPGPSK
Series [9] addresses Serine/threonine-protein kinase D3 (Homo sapiens, UniProt O94806). The experiment in a line: Inhibition of PRKCN (unknown origin).
Series [10] is described as follows: AUC (0 to infinity) in monkey at 1.35 mg/kg, iv administered as single dose. Format: ADME, organism-based, Macaca mulatta. As to conditions: rhesus monkey, in vivo.
Series [11] is described as follows: Clearance in female rat at 1.13 mg/kg, iv administered as single dose. Format: ADME, organism-based. The settings on record: in vivo.
Series [12] in a line: Clearance in monkey at 1.35 mg/kg, iv administered as single dose. The settings on record: rhesus monkey, in vivo. Format: ADME, organism-based, Macaca mulatta.
Series [13] is described as follows: Volume of distribution at steady state in monkey at 1.35 mg/kg, iv administered as single dose. The settings on record: rhesus monkey, in vivo, read-out: Vdss. Format: ADME, organism-based, Macaca mulatta.
Series [14] deals with Mus musculus. The experiment in a line: Antialzheimer activity in 5XFAD mouse assessed as number of Iba positive cells per FOV in microglia at 1200 ppm administered as rodent chow for 5 days by DAPI staining based immunolabeling analysis (reference value: 119 to 154). The format is functional. The settings on record: route po, time 5 day.
The subject of series [15] is Mus musculus. The experiment in a line: Effect on circulating leukocytes in wildtype mouse assessed as percentage of CD45+/PI- cells expressing CD11b at 1200 ppm administered as rodent chow for 10 to 24 weeks (reference value: 6.22 to 25.7 %). Format: functional. As to conditions: route po, time 10-24 weeks.
A short description of series [16]: Toxicity in wildtype mouse assessed as time in platform zone at 1200 ppm administered as rodent chow for 10 to 24 weeks by Morris water maze test (reference value: 0 to 2.7 sec). The settings on record: in vivo, po, time 10-24 weeks.
The subject of series [17] is Mus musculus. The experiment in a line: Antialzheimer activity in 5XFAD mouse assessed as number of Thio-S positive plaques per FOV in somatosensory cortex at 1200 ppm administered as rodent chow starting from 1.5 months and measured after 7 months by Thio-S staining based confocal microscopic analysis (reference value: 22 to 106). Format: functional. The settings on record: route po, time 5.5 months, 4015 h.

The subject of series [18] is Mus musculus. The experiment in a line: Antialzheimer activity in 5XFAD mouse assessed as amyloidbeta40 level in detergent soluble cortex fraction measured per microgram protein at 1200 ppm administered as rodent chow starting from 1.5 months and measured after 4 months by ELISA (reference value: 0 to 0.089 pg). The settings on record: route po, time 2.5 months, 1825 h. Format: functional. In outline:
(§1)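 PLX5622 at 1200 ppm in chow given to 5xFAD mice from 1.5 months to 4 or 7 months of age; cortex and thalamus homogenized in TPER (detergent-soluble), pellets re-homogenized in 70% formic acid and spun 100,000 g, 1 h, 4 °C (insoluble); protein by Bradford/Lowry; Aβ species measured by Meso Scale electrochemiluminescence immunoassay, normalized to protein; n = 7–8 per group at 7 months.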
In general terms: ELISA stands for enzyme-linked immunosorbent assay.

Series [19] has as its system Mus musculus. The experiment in a line: Antialzheimer activity in 5XFAD mouse assessed as amyloidbeta40 level in detergent insoluble cortex fraction measured per microgram protein at 1200 ppm administered as rodent chow starting from 1.5 months and measured after 7 months by ELISA (reference value: 615.15 to 39796 pg). The format is functional. As to conditions: route po, time 5.5 months, 4015 h. In outline:
as §1

In series [20] the test system is Mus musculus. The experiment in a line: Effect on APP processing pathway in wildtype mouse assessed as C-terminal PS1 protein signal intensity in cortex at 1200 ppm administered as rodent starting from 1.5 months and measured after 7 months (reference value: 5.248 to 133.048 %). Format: functional. The settings on record: route po, time 5.5 months, 4015 h.
Series [21] has as its system Mus musculus. The experiment in a line: Effect on APP processing pathway in wildtype mouse assessed as PEN2 protein signal intensity in cortex at 1200 ppm administered as rodent starting from 1.5 months and measured after 7 months (reference value: 47.716 to 128.950 %). The settings on record: route po, time 5.5 months, 4015 h. Format: functional.
Series [22] relates to Mus musculus. The experiment in a line: Antialzheimer activity in 5XFAD mouse assessed as ApoE immunoreactivity by measuring reduction in core ApoE in cortex at 1200 ppm administered as rodent chow starting from 1.5 months and measured after 7 months by immunolabeling based confocal microscopic analysis relative to control. The format is functional. More on the design: scale not given: the % may be the effect or the level left. As to conditions: route po, time 5.5 months, 4015 h.

A short description of series [23]: Effect on Spi1 gene expression in wild type mouse cortex at 1200 ppm administered as rodent chow starting from 1.5 months and measured after 7 months by RNA-Seq analysis (reference value: 1.059 to 1.887 RPKM). The format is functional. The settings on record: route po, time 5.5 months, 4015 h.
Series [24] in a line: Effect on Kcnq3 gene expression in wildtype mouse hippocampus assessed as percent change in Reads Per kilo base per Million mapped reads at 1200 ppm administered as rodent chow starting from 1.5 months and measured after 7 months by RNA-Seq analysis (reference value: 77.761 to 119.973 %). As to conditions: route po, time 5.5 months, 4015 h. The format is functional.
Series [25] in a line: Effect on Gls gene expression in wildtype mouse hippocampus assessed as percent change in Reads Per kilo base per Million mapped reads at 1200 ppm administered as rodent chow starting from 1.5 months and measured after 7 months by RNA-Seq analysis (reference value: 89.231 to 109.618 %). The format is functional. The settings on record: route po, time 5.5 months, 4015 h.
A short description of series [26]: Effect on Dynll1 gene expression in wildtype mouse hippocampus assessed as percent change in Reads Per kilo base per Million mapped reads at 1200 ppm administered as rodent chow starting from 1.5 months and measured after 7 months by RNA-Seq analysis (reference value: 83.247 to 113.338 %). The format is functional. The settings on record: route po, time 5.5 months, 4015 h.

Series [27] can be described thus: Prevention of Rtn4r gene downregulation in 5XFAD mouse hippocampus assessed as percent change in Reads Per kilo base per Million mapped reads at 1200 ppm administered as rodent chow starting from 1.5 months and measured after 7 months by RNA-Seq analysis (reference value: 53.880 to 87.869 %). Format: functional. As to conditions: route po, time 5.5 months, 4015 h.

The nature of series [28]: Prevention of Nrg3 gene downregulation in 5XFAD mouse hippocampus assessed as percent change in Reads Per kilo base per Million mapped reads at 1200 ppm administered as rodent chow starting from 1.5 months and measured after 7 months by RNA-Seq analysis (reference value: 52.623 to 75.016 %). The format is functional. The settings on record: route po, time 5.5 months, 4015 h.

A short description of series [29]: Prevention of Dusp5 gene downregulation in 5XFAD mouse hippocampus assessed as percent change in Reads Per kilo base per Million mapped reads at 1200 ppm administered as rodent chow starting from 1.5 months and measured after 7 months by RNA-Seq analysis (reference value: 41.082 to 74.744 %). The format is functional. The settings on record: route po, time 5.5 months, 4015 h.

Chain of Fibroblast growth factor receptor 3 (P22607 whole entry): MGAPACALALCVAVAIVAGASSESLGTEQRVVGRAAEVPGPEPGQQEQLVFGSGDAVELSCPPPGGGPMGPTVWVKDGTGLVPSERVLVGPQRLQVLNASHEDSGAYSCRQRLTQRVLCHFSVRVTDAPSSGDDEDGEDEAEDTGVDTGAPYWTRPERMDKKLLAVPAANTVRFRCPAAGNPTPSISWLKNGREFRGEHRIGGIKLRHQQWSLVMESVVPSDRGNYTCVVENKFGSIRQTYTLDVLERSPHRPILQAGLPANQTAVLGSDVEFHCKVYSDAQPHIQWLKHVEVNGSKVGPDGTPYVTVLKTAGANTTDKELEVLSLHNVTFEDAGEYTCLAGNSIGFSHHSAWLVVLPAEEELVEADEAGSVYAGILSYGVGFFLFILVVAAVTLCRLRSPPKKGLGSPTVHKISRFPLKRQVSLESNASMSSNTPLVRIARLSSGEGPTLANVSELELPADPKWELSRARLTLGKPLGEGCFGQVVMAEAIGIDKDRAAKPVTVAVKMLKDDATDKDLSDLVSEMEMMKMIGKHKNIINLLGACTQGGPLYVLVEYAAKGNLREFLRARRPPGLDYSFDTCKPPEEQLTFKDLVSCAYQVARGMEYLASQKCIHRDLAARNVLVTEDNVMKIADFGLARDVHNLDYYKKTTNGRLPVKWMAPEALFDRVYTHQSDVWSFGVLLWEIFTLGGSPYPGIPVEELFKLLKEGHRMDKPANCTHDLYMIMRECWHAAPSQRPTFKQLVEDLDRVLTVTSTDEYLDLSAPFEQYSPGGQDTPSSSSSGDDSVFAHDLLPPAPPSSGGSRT
Chain of Calcium/calmodulin-dependent protein kinase type 1D (Q8IU85 whole entry): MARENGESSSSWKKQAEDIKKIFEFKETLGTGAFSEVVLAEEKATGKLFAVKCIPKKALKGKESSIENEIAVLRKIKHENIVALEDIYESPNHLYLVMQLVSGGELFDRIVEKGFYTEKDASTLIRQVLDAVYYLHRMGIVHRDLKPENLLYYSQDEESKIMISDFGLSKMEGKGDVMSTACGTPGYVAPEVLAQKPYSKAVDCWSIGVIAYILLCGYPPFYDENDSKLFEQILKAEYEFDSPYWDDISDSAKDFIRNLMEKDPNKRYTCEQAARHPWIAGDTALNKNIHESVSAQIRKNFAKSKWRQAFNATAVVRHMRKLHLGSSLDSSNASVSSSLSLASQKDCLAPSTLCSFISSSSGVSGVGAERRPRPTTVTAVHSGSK
Chain of Insulin-like growth factor 1 receptor (P08069 31-736 limits assumed): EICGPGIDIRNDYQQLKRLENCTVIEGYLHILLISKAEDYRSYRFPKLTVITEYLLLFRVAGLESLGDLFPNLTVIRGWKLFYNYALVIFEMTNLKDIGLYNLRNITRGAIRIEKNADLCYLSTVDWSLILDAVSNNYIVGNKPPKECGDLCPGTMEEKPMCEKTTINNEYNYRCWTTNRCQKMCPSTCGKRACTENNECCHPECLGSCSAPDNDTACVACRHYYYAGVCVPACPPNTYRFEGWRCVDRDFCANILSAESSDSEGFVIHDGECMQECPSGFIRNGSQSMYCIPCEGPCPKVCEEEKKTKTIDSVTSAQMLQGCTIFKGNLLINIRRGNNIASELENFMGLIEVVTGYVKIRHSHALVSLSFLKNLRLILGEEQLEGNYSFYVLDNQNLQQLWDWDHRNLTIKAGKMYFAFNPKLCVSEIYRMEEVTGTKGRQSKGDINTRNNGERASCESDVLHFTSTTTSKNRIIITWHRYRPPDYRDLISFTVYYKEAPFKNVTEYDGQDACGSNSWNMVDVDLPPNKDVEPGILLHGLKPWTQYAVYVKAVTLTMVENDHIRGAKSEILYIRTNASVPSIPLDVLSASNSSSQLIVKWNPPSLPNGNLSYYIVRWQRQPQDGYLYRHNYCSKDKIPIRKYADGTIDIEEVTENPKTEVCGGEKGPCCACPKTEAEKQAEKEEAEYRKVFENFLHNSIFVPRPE
Chain of Insulin-like growth factor 1 receptor (P08069 741-1367 limits assumed): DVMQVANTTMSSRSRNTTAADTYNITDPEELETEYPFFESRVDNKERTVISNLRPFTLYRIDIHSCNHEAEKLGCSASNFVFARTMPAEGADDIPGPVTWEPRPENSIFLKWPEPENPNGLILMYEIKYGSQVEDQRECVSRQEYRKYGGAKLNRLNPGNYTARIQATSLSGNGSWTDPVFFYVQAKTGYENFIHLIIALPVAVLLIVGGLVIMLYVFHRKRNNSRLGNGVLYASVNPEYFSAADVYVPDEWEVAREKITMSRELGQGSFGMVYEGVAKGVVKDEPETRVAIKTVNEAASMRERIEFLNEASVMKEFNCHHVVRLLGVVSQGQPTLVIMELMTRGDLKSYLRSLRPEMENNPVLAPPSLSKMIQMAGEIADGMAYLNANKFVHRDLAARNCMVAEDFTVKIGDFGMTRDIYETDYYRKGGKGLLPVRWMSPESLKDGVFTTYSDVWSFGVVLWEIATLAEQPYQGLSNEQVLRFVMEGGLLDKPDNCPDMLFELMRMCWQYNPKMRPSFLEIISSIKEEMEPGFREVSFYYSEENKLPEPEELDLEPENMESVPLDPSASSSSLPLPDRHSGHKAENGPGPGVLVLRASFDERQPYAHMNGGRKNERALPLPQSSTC

In the case of `FC(F)(F)c1ccc(CNc2ccc(Cc3c[nH]c4ncc(Cl)cc34)cn2)cn1` [PEXIDARTINIB], in the series on Mus musculus [1], the Activity is recorded as 34.
Usually IC50 stands for the concentration needed to halve the response being measured. In general, AUC(0-inf) refers to total exposure, with the tail of the curve extrapolated. In general, clearance refers to the rate of elimination divided by the concentration. Regarding `COc1ncc(F)cc1CNc1ccc(Cc2c[nH]c3ncc(C)cc23)c(F)n1` [PLX-5622], the IC50 in series [2], in series [3], in [4], in series [5], in [6] and in series [7] was above 1000 nM each time. The half-inhibitory concentration (IC50) in series [8] and in [9] was above 1000 nM in each case. In series [10], the AUC(0-inf) came to 2100 ng·h/mL. The figures for the clearance in series [11] and in series [12] were 3.7 mL/min/kg and 11 mL/min/kg, respectively. In addition, the Vd in series [13] came out at 1.6 L/kg. In addition, the Activity in the series with Mus musculus [14] is listed as 1; in the series with Mus musculus [15], 18.9%; in the series on Mus musculus [17], 2; in the series with Mus musculus [18] it was 0 pg; with Mus musculus [19], 89.514 pg; in the series with Mus musculus [20], 15.313%. Also, the Activity was 9.039% in the series on Mus musculus [21]; around 50% in the series with Mus musculus [22]; 0 RPKM in [23]; 52.407% in series [24]; 68.459% in series [25]; 101.141% in [26]. Further, the Activity is recorded as 95.841% in [27], 86.32% in series [28] and 83.733% in series [29]. Further, the Time in series [16] was 0.4 s.
